What was measured:
[1] = target: T1, Tyrosine-protein kinase Lyn (Homo sapiens, UniProt P07948); assay: Inhibition of LYN-A expressed in Sf9 cells after 60 mins by TR-FRET Assay
[2] = Inhibition of anti-IgM-stimulated human B cell proliferation assessed as [3H]thymidine incorporation preincubated for 30 mins measured after 3 days; format: functional, cell-based
[3] = target: T2, Tyrosine-protein kinase BTK (Homo sapiens, UniProt Q06187); assay: Inhibition of human full-length BTK expressed in Sf9 cells using FAM-Srctide peptide as substrate after 60 mins by TR-FRET Assay
T2 sequence (Q06187 whole entry): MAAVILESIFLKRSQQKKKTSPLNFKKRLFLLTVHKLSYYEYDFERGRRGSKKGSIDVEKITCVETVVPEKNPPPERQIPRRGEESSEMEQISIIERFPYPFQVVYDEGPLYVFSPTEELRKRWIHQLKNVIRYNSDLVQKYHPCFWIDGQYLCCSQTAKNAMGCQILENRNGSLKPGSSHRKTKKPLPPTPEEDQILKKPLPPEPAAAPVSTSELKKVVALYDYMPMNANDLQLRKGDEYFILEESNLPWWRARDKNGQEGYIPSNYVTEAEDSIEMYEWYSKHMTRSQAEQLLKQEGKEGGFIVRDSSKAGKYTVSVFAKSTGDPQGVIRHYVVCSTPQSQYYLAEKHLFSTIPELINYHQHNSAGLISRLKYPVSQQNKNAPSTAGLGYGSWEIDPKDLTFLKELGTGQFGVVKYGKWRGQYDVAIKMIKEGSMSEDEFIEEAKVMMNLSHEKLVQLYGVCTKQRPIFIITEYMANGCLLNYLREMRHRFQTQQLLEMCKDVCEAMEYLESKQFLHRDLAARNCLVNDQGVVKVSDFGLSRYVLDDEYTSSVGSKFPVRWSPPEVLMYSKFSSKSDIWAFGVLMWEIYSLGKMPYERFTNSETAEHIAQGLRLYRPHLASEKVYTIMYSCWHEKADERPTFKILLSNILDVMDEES

[4] = target: T3, Aryl hydrocarbon receptor (Mus musculus, UniProt P30561); assay: Agonist activity at Ah receptor in genetically engineered mouse cells expressing firefly luciferase gene by CALUX transactivational assay; format: functional
T3 sequence (P30561 whole entry): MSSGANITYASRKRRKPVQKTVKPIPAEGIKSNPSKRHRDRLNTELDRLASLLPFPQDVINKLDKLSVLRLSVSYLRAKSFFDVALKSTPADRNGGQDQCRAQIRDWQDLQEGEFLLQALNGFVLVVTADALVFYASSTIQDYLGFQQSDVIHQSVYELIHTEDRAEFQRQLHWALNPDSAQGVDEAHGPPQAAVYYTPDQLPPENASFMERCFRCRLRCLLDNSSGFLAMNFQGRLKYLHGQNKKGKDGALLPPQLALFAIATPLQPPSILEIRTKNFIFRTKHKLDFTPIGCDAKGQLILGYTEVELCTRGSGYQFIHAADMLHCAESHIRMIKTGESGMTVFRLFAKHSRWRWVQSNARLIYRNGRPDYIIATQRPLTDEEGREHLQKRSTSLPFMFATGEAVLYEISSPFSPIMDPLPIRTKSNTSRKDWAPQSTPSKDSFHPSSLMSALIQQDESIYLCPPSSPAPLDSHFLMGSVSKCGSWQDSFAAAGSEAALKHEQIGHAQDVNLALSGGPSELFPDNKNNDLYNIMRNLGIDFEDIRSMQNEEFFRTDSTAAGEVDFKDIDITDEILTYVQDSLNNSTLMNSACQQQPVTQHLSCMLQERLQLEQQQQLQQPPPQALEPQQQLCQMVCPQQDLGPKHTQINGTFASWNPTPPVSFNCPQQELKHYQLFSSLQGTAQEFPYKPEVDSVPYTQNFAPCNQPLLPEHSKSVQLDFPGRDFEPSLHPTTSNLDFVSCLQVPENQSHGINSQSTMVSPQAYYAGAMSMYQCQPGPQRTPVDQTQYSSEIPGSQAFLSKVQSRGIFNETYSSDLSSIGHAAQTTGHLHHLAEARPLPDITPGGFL

[5] = target: T4, Proto-oncogene tyrosine-protein kinase Src (Homo sapiens, UniProt P12931); assay: Inhibition cSRC expressed in Sf9 cells preincubated for 60 mins measured after 60 mins by TR-FRET Assay
T4 sequence (P12931 2-536 limits assumed): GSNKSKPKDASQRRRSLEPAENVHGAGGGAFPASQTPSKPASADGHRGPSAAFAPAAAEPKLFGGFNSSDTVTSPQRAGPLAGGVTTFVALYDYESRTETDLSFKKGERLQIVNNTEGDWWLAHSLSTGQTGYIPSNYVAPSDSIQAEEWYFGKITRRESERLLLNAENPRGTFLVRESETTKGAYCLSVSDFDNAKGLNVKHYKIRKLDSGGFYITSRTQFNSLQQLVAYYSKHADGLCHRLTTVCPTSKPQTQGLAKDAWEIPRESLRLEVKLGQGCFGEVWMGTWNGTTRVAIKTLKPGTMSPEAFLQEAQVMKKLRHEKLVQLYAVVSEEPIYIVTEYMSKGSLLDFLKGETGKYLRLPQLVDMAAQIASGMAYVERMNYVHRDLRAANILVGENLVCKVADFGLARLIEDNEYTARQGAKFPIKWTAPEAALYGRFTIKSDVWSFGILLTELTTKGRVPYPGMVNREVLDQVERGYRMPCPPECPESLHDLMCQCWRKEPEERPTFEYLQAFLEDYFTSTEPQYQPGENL

[6] = Cmax in mouse at 10 mg/kg, po; format: ADME, organism-based; design: dose 10 mg/kg, route oral; settings: in vivo
[7] = target: T2, Tyrosine-protein kinase BTK; assay: Inhibition of human full-length BTK expressed in Sf9 cells using FAM-Srctide peptide as substrate preincubated for 60 mins measured after 60 mins by TR-FRET Assay
In short: (§1)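 The compound was pre-incubated with the kinase before the enzymatic reaction was started. IC50 values are averages of two or more determinations.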

[8] = target: Tyrosine-protein kinase Lck (Homo sapiens, UniProt P06239); assay: Inhibition of C-terminal His6-tagged human full-length LCK expressed in Sf9 cells preincubated for 60 mins measured after 60 mins by TR-FRET Assay
Chain of Tyrosine-protein kinase Lck (P06239 whole entry): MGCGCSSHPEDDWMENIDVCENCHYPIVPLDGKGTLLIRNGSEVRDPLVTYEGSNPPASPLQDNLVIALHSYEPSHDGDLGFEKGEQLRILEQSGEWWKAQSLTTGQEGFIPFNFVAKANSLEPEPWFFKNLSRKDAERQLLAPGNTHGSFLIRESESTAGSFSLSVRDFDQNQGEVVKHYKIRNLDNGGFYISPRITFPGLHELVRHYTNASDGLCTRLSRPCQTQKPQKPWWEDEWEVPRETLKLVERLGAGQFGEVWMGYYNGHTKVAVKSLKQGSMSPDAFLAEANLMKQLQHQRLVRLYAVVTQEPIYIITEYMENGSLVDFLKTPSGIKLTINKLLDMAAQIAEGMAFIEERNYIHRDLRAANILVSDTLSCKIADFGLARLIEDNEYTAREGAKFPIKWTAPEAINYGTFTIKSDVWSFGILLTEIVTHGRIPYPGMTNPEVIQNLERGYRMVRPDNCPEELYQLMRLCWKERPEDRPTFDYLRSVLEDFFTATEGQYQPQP

[9] = target: T1, Tyrosine-protein kinase Lyn; assay: Inhibition of LYN-A expressed in Sf9 cells preincubated for 60 mins measured after 60 mins by TR-FRET Assay; in short: as §1
[10] = Half life in mouse at 2 mg/kg, iv; format: ADME, organism-based; design: dose 2 mg/kg, route intravenous; settings: in vivo
[11] = target: T4, Proto-oncogene tyrosine-protein kinase Src; assay: Inhibition cSRC expressed in Sf9 cells after 60 mins by TR-FRET Assay
[12] = Oral bioavailability in mouse at 10 mg/kg; format: ADME, organism-based; settings: in vivo
In short: (§2)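 Mouse pharmacokinetics from single dosing at 2 mg/kg iv and 10 mg/kg po. The study derived AUC, T1/2, clearance, Vss, Tmax, Cmax and oral bioavailability (%F) from the paired iv and po arms.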

[13] = target: T5, Epidermal growth factor receptor (Homo sapiens, UniProt P00533); assay: Inhibition of EGFR after 60 mins by TR-FRET Assay
T5 sequence (P00533 whole entry): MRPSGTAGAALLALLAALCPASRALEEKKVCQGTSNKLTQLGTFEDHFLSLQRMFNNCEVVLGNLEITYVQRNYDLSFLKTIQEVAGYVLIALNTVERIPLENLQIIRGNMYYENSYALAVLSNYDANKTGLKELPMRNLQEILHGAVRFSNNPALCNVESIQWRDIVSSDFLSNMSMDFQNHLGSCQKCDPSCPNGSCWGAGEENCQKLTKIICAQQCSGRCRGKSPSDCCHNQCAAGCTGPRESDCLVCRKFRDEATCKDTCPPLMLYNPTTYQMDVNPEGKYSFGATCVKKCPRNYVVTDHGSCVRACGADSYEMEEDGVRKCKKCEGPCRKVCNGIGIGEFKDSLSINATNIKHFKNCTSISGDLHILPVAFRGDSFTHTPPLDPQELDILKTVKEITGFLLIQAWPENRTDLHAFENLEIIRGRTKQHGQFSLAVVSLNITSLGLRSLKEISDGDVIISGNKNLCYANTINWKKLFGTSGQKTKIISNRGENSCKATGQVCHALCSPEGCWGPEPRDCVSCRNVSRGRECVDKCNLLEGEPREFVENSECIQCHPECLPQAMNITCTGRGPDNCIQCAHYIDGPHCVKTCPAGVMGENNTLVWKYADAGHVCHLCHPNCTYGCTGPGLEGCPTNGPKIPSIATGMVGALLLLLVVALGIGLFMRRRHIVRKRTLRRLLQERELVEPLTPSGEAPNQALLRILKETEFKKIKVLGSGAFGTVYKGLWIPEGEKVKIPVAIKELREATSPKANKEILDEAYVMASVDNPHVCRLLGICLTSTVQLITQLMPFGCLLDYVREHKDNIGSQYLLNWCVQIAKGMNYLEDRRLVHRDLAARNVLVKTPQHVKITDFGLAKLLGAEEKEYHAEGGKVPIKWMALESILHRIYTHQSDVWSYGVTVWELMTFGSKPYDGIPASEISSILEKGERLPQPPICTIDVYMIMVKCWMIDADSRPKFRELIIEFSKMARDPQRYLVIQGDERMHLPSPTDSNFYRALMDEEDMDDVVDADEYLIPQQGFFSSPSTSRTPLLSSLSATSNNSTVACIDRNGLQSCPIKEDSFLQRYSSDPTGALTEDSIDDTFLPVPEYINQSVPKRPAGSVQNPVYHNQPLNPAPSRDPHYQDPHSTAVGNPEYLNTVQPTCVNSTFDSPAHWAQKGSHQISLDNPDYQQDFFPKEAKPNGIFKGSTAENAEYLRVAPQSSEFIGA

[14] = target: T5, Epidermal growth factor receptor; assay: Inhibition of EGFR preincubated for 60 mins measured after 60 mins by TR-FRET Assay
[15] = Tmax in mouse at 10 mg/kg, po; format: ADME, organism-based; design: dose 10 mg/kg, route oral; settings: in vivo; in short: as §2
[16] = AUC (0 to infinity) in mouse at 10 mg/kg, po; format: ADME, organism-based; design: time infinity, dose 10 mg/kg, route oral; settings: plasma
[17] = Volume of distribution at steady state in mouse at 2 mg/kg, iv; format: ADME, organism-based; design: dose 2 mg/kg, route intravenous; settings: in vivo, read-out: Vdss; in short: as §2
[18] = Half life in mouse at 10 mg/kg, po; format: ADME, organism-based; design: dose 10 mg/kg, route oral; settings: in vivo
[19] = AUC (0 to infinity) in mouse at 2 mg/kg, iv; format: ADME, organism-based; design: time infinity, dose 2 mg/kg, route intravenous; settings: plasma
[20] = Clearance in mouse at 2 mg/kg, iv; format: ADME, organism-based; design: dose 2 mg/kg, route intravenous; settings: in vivo
[21] = Homo sapiens, B-cell, read-out: IC50

T1 sequence (P07948 whole entry): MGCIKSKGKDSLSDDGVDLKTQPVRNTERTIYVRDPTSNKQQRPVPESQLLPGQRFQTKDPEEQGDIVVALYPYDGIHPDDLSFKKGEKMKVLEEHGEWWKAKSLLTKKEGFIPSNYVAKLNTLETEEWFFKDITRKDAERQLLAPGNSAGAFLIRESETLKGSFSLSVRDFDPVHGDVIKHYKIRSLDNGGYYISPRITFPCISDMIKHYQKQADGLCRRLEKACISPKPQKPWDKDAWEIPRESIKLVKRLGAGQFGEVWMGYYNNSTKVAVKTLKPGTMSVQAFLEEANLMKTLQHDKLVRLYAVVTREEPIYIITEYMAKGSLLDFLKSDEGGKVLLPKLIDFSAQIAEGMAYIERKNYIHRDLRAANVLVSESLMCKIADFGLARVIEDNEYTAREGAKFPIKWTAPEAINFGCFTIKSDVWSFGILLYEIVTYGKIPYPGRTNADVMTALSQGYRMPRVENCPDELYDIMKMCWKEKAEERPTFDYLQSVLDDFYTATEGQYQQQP

| SMILES | IC50 [1] [nM] | IC50 [2, 21] [nM] | IC50 [3] [nM] | other results |
| --- | --- | --- | --- | --- |
| Cc1cc(F)ccc1Nc1nc2cc(Cl)c(N(C)C(=O)/C=C/CN(C)C)cc2n2cncc12 | 1590 | 2.41 | 9.53 |  |
| Cc1ccc(F)cc1Nc1nc2ccc(N(C)C(=O)/C=C/CN(C)C)cc2n2cncc12 | 1420 | 4.88 | 3.33 | EC50 [4]: > 10000 nM |
| Cc1cc(F)ccc1Nc1nc2cc(F)c(N(C)C(=O)/C=C/CN(C)C)cc2n2cncc12 | 3450 | 8.08 | 5.35 |  |
| CNc1ccc2nc(Nc3cc(F)ccc3C)c3cncn3c2c1 | 40 |  | 72 |  |
| Cc1c(O)cccc1Nc1nc2ccc(N(C)C(=O)/C=C/CN(C)C)cc2n2cncc12 | 490 |  | 76.5 | IC50 ([2]; b cell): Not Active |
| Cc1ccc(F)cc1Oc1nc2cc(F)c(N(C)C(=O)/C=C/CN(C)C)cc2n2cncc12 | 7400 | 144 | 13 |  |
| Cc1cc(O)ccc1Nc1nc2ccc(N(C)C(=O)/C=C/CN(C)C)cc2n2cncc12 | 350 | 1.02 | 12.2 |  |
| CN(C)C/C=C/C(=O)N(C)c1cc2c(cc1Cl)nc(Nc1ccccc1Cl)c1cncn12 | 2000 | 4.4 | 5.03 |  |
| Cc1ccccc1Sc1nc2ccc(N(C)C(=O)/C=C/CN(C)C)cc2n2cncc12 | 19600 | 651 | 283 |  |
| Cc1ccc(F)cc1Nc1nc2cc(Cl)c(N(C)C(=O)/C=C/CN(C)C)cc2n2cncc12 | 3390 | 5.84 | 3.98 | IC50 [5]: 410 nM; Cmax [6]: 454 ng/mL; IC50 [7]: 2.6 nM; IC50 [8]: 2790 nM; IC50 [9]: 3020 nM; half-life [10]: 2.2 h; IC50 [11]: 1620 nM; bioavailability [12]: 58%; IC50 [13]: 68 nM; IC50 [14]: 3.35 nM; Tmax [15]: 3 h; AUC(0-inf) [16]: 3620 ng·h/mL; EC50 [4]: > 10000 nM; Vd [17]: 4.51 L/kg; half-life [18]: 2.7 h; AUC(0-inf) [19]: 1120 ng·h/mL; clearance [20]: 26.6 mL/min/kg |
| Cc1ccc(F)cc1Nc1nc2cc(F)c(N(C)C(=O)/C=C/CN(C)C)cc2n2cncc12 | 3080 | 23.5 | 6.76 |  |
| CN(C)C/C=C/C(=O)N(C)c1ccc2nc(Cl)c3cncn3c2c1 | > 50000 |  | 4290 | IC50 ([2]; b cell): Not Active |
| Cc1ccc(O)cc1Nc1nc2ccc(N(C)C(=O)/C=C/CN(C)C)cc2n2cncc12 | 10.9 | 2.56 | 1.55 |  |
| COc1cc2nc(Nc3ccccc3C)c3cncn3c2cc1NC(=O)C#CCN1CCCCC1 | 21.3 |  | 0.847 |  |
| Cc1cccc(O)c1Nc1nc2ccc(N(C)C(=O)/C=C/CN(C)C)cc2n2cncc12 | 167 | 44.9 | 10.4 |  |
| Cc1ccc(Cl)cc1Nc1nc2ccc(N(C)C(=O)/C=C/CN(C)C)cc2n2cncc12 | 1670 | 53.7 | 13.2 |  |
| Cc1cc(F)ccc1Nc1nc2ccc(N(C)C(=O)/C=C/CN(C)C)cc2n2cncc12 | 716 | 2 | 2.96 |  |
| Cc1cc(Cl)ccc1Nc1nc2ccc(N(C)C(=O)/C=C/CN(C)C)cc2n2cncc12 | 378 | 4.12 | 7.56 |  |
| CNc1cc2c(cc1F)nc(Nc1ccccc1C)c1cncn12 | 19 |  | 40 |  |

| SMILES | IC50 [1] [nM] | IC50 [2, 21] [nM] | IC50 [3] [nM] | other results |
| --- | --- | --- | --- | --- |
| Clc1cc2c(cc1Cl)Oc1cc(Cl)c(Cl)cc1O2 [2,3,7,8-TETRACHLORODIBENZO-P-DIOXIN] |  |  |  | EC50 [4]: 0.03 nM |
| Cc1ccccc1Nc1nc2ccc(N(C)C(=O)/C=C/CN(C)C)cc2n2cncc12 | 623 | 3.17 | 3.99 |  |
| Cc1cc(F)ccc1Oc1nc2ccc(N(C)C(=O)/C=C/CN(C)C)cc2n2cncc12 | 3730 | 228 | 6.58 | EC50 [4]: > 10000 nM |
| Cc1c(F)cccc1Nc1nc2ccc(N(C)C(=O)/C=C/CN(C)C)cc2n2cncc12 | 327 | 3.17 | 1.89 |  |
| Cc1cc(F)ccc1Oc1nc2cc(F)c(N(C)C(=O)/C=C/CN(C)C)cc2n2cncc12 | 10400 | 32.3 | 9.53 |  |
| COc1cc2nc(Nc3ccccc3C)c3cncn3c2cc1N(CC1CC1)C(=O)/C=C/CN(C)C | 1980 | 43.1 | 45.3 |  |
| CCN(C(=O)/C=C/CN(C)C)c1cc2c(cc1OC)nc(Nc1ccccc1C)c1cncn12 | 533 | 16.1 | 19.1 |  |
| COc1cc2nc(Nc3ccccc3C)c3cncn3c2cc1NC(=O)/C=C/CN(C)C | 10.9 |  | 0.884 | IC50 ([2]; b cell): Not Active |
| Cc1ccc(NC(=O)c2cccc(C(F)(F)F)c2)cc1Nc1nc2ccc(N(C)C(=O)/C=C/CN(C)C)cc2n2cncc12 | 1.55 |  | 16.8 | IC50 ([2]; b cell): Not Active |
| CNc1cc2c(cc1F)nc(Oc1ccccc1C)c1cncn12 | 130 |  | 670 |  |
| Cc1ccccc1Nc1nc2cc(Cl)c(N(C)C(=O)/C=C/CN(C)C)cc2n2cncc12 | 1300 | 2.17 | 4.83 |  |
| CN(C)C/C=C/C(=O)N(C)c1cc2c(cc1F)nc(Nc1ccccc1Cl)c1cncn12 | 2130 | 6.75 | 1.82 |  |
| Cc1ccccc1Oc1nc2cc(F)c(N(C)C(=O)/C=C/CN(C)C)cc2n2cncc12 | 6020 | 17.4 | 5.51 |  |
| C=C(CN1CCOCC1)C(=O)Nc1cc2c(cc1OC)nc(Nc1ccccc1C)c1cncn12 | 297 |  | 2.52 |  |
| Cc1cccc(Cl)c1Nc1nc2ccc(N(C)C(=O)/C=C/CN(C)C)cc2n2cncc12 | 44.4 |  | 10.3 | IC50 ([2]; b cell): Not Active |
| Cc1c(Cl)cccc1Nc1nc2ccc(N(C)C(=O)/C=C/CN(C)C)cc2n2cncc12 | 2320 |  | 60.6 | IC50 ([2]; b cell): Not Active |
| CNc1ccc2nc(Oc3ccc(F)cc3C)c3cncn3c2c1 | 560 |  | 1220 |  |
| COc1cc2nc(Nc3ccccc3C)c3cncn3c2cc1NC(=O)C#CCN1CCOCC1 | 46.6 |  | 0.847 |  |

— ChEMBL document CHEMBL1914368, “Imidazo[1,5-a]quinoxalines as irreversible BTK inhibitors for the treatment of rheumatoid arthritis” (Bioorg Med Chem Lett, 2011)
